PvdQ acylase – blocks Pseudomonas aeruginosa PvdQ acylase activity; purified PvdQ acylase, fluorescence plate reader; inhibition, % at 10 µM; actives 0.063% (n = 340,000); in the data active = inhibition above about 30%, passing the limit was not always enough;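 also: 0% = vehicle neutral wells and 100% = reference inhibitor wells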
UPR XBP1 act – adaptive UPR (XBP1) activation; CHO-XBP1 luciferase reporter, IRE1-XBP1 UPR activation, luminescence; percent of tunicamycin response, DMSO as zero; activation, % at 20 µM; actives 0.33% (n = 330,000); AID 463104;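 active = versus positive control, 20 µM dose yields 30% or more activation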;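 also: 100% = tunicamycin at 10 µg/mL and 0% = DMSO only wells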
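Signal: luciferase luminescence; Assay system: CHO-XBP1 luciferase reporter cells; Amount: one thousand reporter cells per well; Dosing: 20 µM single concentration, DMSO 1%; Benchmarks: high control tunicamycin 10 µg/mL final, low control DMSO vehicle only; Schedule: 6 h compound exposure at 37 °C, 5% CO2; Evaluation: percent activation relative to tunicamycin reference.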
UPR CHOP act – activators of apoptotic arm of unfolded protein response (CHOP). CHO-CHOP luciferase reporter, UPR activation, luminescence; percent of tunicamycin response over DMSO baseline. activation, % at 10 µM. actives 0.34% (n = 330,000). AID 449763;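 active = at 10 µM dose, activation of 40% or more, normalized to positive control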;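 also: 100% = tunicamycin at 10 µg/mL and 0% = DMSO alone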
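measured by = luciferase luminescence | assay system = CHO-CHOP cells, stable luciferase reporter of PERK-eIF2a-CHOP signalling | amount = 500 reporter cells seeded per well | timing = 6 h compound exposure at 37 °C after overnight seeding | controls = positive tunicamycin 10 µg/mL, negative DMSO alone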
CHOP inh – CHOP inhibition in unfolded protein response; CHO-K1 CHOP-promoter luciferase, tunicamycin-induced, 15-18 h; inhibition, % at 10 µM; actives 3.8% (n = 220,000); AID 2732;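 active = compounds that reduced the stress-induced luciferase reporter signal by more than about 70% of percent inhibition, limit read from the data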;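 also: 0% = tunicamycin plus vehicle and 100% = wells without tunicamycin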
An asterisk follows results filed as active; . = no result given. Many of the other results were omitted from the sample, so hits are more common in it than they were.

SMILES	PvdQ acylase	UPR XBP1 act	UPR CHOP act	CHOP inh
FC(F)(F)Oc1ccc(Nc2nc3ccccc3o2)cc1	4.9	10.3	6.4	90.9*
CC1C(c2ccccc2)N(C)C(c2ccccc2)CC1(O)c1ccccc1 (stereo not given)	2.3	5.0	-1.4	85.1*
CCCCOCCCNc1ncnc2c1[nH]c1ccccc12	-6.4	0.4	8.3	84.7*
CCCc1cc(-c2n[nH]c(=S)n2C(C)c2ccccc2)cs1 (stereo not given)	-18.5	0.6	0.3	95.8*
O=C(CC12CC3CC(CC(C3)C1)C2)N1CCN(S(=O)(=O)c2cccs2)CC1	-10.7	-1.6	5.2	30.6
COc1ccc(-c2[nH]c(-c3ccc(C)cc3)nc2SCC(=O)Nc2nccs2)cc1	-1.8	-0.9	0.6	22.9
O=[N+]([O-])c1ccc(O)c(-c2nc(-c3ccccc3)c(-c3cccs3)[nH]2)c1	-6.7	9.0	7.1	84.9*
CCNc1nc(NCC)nc(SCCOc2ccc(C)cc2)n1	-9.1	1.3	1.2	46.8
COc1ccc(CCN2CC(C(=O)OCC(=O)N(C)CC(=O)Nc3ccccc3Cl)CC2=O)cc1OC (stereo not given)	0.1	.	.	.
Cc1ccc(Nc2nnc(SCC(=O)NCCN3C(=O)CSC3=O)s2)cc1	-17.3	1.6	-0.6	-7.5
O=[N+]([O-])c1cc(C(F)(F)F)ccc1NCCNC(=S)Nc1ccc(Cl)cc1	8.3	5.9	2.4	86.1*
O=C(N/N=C/c1ccc[nH]1)c1ccc(COc2cccc3cccnc23)cc1	-1.8	1.3	-0.6	11.9
S=C(Nc1ccc(Oc2ccccc2)cc1)NC1CCCCC1	-3.0	-1.0	0.3	75.2*
CC(C)(C)SCCNC(=O)COc1ccc(Cl)cc1	5.0	-3.6	-0.8	13.3
CCCc1cc(=O)[nH]c(Nc2ccc(OC)c(Cl)c2)n1	-5.0	-1.2	-1.9	77.5*
Cc1ccc2c(c1)C(c1ccncc1)=NNC(c1ccc(C(C)C)cc1)=N2	.	.	.	98.4*
Cc1cc(=O)[nH]c(SCC(=O)N2CCCCC2)n1	12.9	-5.3	4.8	.
Nc1cccc(CN2CCCC2)c1	-2.2	-4.6	-3.5	6.5
COC(=O)/C(C#N)=C/c1c(Oc2cccc(C)c2C)nc2ccccn2c1=O	-9.9	8.0	-0.6	86.4*
COc1cc(/C=C/C(=O)OCC(=O)NC(=O)NC(C)C)ccc1O	7.6	1.7	-1.4	8.6
CCN1CCC2(CC1)N=C(c1ccc(F)cc1)C(=S)N2C(=O)c1ccc(C(C)(C)C)cc1	2.0	-1.1	1.3	92.8*
CC(=O)c1ccccc1N(C(=O)c1ccco1)C(C(=O)NC1CCCC1)c1ccc(N2CCOCC2)cc1 (stereo not given)	-11.2	-0.2	2.4	-8.1
CCOC(=O)/C(C#N)=C1\Nc2ccccc2N=C1N(CC(C)C)CC(C)C	-0.5	-4.1	1.1	76.5*
COC(=O)Nc1cc(C(=O)c2ccc(Cl)cc2Cl)c[nH]1	-7.8	-4.9	0.2	.
CC1(C)Cc2c(sc3nc(N/N=C/c4ccccc4)[nH]c(=O)c23)CO1	-1.7	11.3	3.4	81.2*
SMILES	PvdQ acylase	UPR XBP1 act	UPR CHOP act	CHOP inh
NC(=O)C1=C[C@H](c2ccc(C(F)(F)F)cc2)C[C@H](OCCCCO)O1	1.3	-1.2	-0.8	6.7
CC(=O)C1=C(O)C(=O)N(c2cc(C(C)(C)C)on2)C1c1ccc(C(C)C)cc1 (stereo not given)	-15.7	-0.3	-0.3	72.5*
CC(C)Cc1nnc(NC(=O)Nc2ccccc2)s1	9.3	1.3	1.9	70.0*
Cn1c(O)c(N=Nc2nc(-c3ccccc3)cs2)c2ccccc21	-5.2	0.2	4.1	2.3
CSc1nsc(N/N=C/c2ccc3c(c2)OCO3)c1C#N	-2.8	3.8	6.7	76.5*
Cc1cc(N2CCN(C)CC2)nc2ccc(NC(=S)N3CCCCC3)cc12	-6.6	.	.	14.7
COc1ccc(S(=O)(=O)N2c3ccc(F)cc3CCC2C)cc1 (stereo not given)	-3.3	21.8	-0.8	.
CCOc1ccc(/C=C2\SC(=S)N(C(C(=O)O)c3ccccc3)C2=O)cc1OC (stereo not given)	-7.4	-1.4	0.6	19.9
O=C(c1cc(NC(=O)C23CC4CC(CC(C4)C2)C3)cc(NC(=O)C23CC4CC(CC(C4)C2)C3)c1)N1CCCCC1	.	-1.5	10.2	70.8*
COc1ccccc1NC(=O)c1nnn(CC(=O)Nc2ccccc2)c1N	-2.5	0.0	-1.2	10.8
O=C(CSc1ccc(-c2cccc([N+](=O)[O-])c2)nn1)N1CCCCC1	-1.8	1.1	-0.8	-9.2
COc1ccc2c(c1)C(=NO)c1cc(OC)ccc1-2	-1.7	1.4	0.1	72.1*
